Assay results gathered from unrelated publications.
Each line is one published result; the experiments were not run side by side. pIC50, pKd, pKi: −log10 of the molar value.
SIGMAR1: Sigma non-opioid intracellular receptor 1 (SIGMAR1, Homo sapiens, UniProt Q99720)
Nectin-4: Nectin-4 (Homo sapiens, UniProt Q96NY8)
PFF0160c E182D: Dihydroorotate dehydrogenase (quinone), mitochondrial (PFF0160c, Plasmodium falciparum, UniProt Q08210, E182D)

C/C(=C\[N+](=O)[O-])c1ccccc1 — pKd (nerA (Agrobacterium radiobacter, UniProt O31246); binding; absorbance): 3.14
O=S(=O)(O)c1nc2ccccc2[nH]1 — pIC50 (racE (Bacillus subtilis, UniProt P94556); enzyme activity; inhibitor; absorbance): 3.89
Cc1c2ccncc2c(C)c2c1[nH]c1ccccc12 — pKi (SIGMAR1; ligand displacement; radioligand): < 5.00
CCCC[C@@H]1NC(=O)[C@H](Cc2ccc(O)cc2)NC(=O)[C@@H]2CCCN2C(=O)[C@H](CC(=O)O)NC(=O)[C@H](C)NC(=O)[C@H](Cc2ccccc2)NC(=O)[C@@H]2CSCCC(=O)N3CN(CN(C3)C(=O)CCSC[C@@H](C(=O)N[C@@H](C)C(N)=O)NC1=O)C(=O)CCSC[C@H](NC(=O)[C@H](C)NC(C)=O)C(=O)N[C@@H]([C@@H](C)CC)C(=O)N[C@@H](CCC(=O)O)C(=O)N[C@@H](CCC(=O)O)C(=O)N[C@H](CCCCNC(=O)CCc1cn(CCOCCOCCOCCN(CCOCCOCCOCCC(=O)N[C@H]3CSCCC(=O)N4CN5CN(C4)C(=O)CCSC[C@H](NC(=O)[C@@H](CC(=O)O)NC(=O)[C@H](Cc4cccc6ccccc46)NC(=O)[C@@H]4CCCN4C3=O)C(=O)N[C@@H](CCSC)C(=O)N[C@@H](CCCCNC(=N)N)C(=O)N[C@@H](CC(=O)O)C(=O)N[C@@H](Cc3c[nH]c4ccccc34)C(=O)N[C@@H](CO)C(=O)N[C@@H]([C@@H](C)O)C(=O)N3CCC[C@H]3C(=O)N3C[C@H](O)C[C@H]3C(=O)N[C@@H](Cc3c[nH]c4ccccc34)C(=O)N[C@H](C(N)=O)CSCCC5=O)CCOCCOCCOCCn3cc(CCC(=O)NCCCC[C@H]4NC(=O)[C@H](CCC(=O)O)NC(=O)[C@H](CCC(=O)O)NC(=O)[C@H]([C@@H](C)CC)NC(=O)[C@@H](NC(=O)[C@H](C)NC(C)=O)CSCCC(=O)N5CN6CN(C5)C(=O)CCSC[C@H](NC(=O)[C@H](Cc5ccc(O)cc5)NC(=O)[C@H](CCC(N)=O)NC4=O)C(=O)N[C@@H](Cc4ccccc4)C(=O)N[C@@H](C)C(=O)N[C@@H](CC(=O)O)C(=O)N4CCC[C@H]4C(=O)N[C@@H](Cc4ccc(O)cc4)C(=O)N[C@@H](CCCC)C(=O)N[C@H](C(=O)N[C@@H](C)C(N)=O)CSCCC6=O)nn3)nn1)C(=O)N[C@@H](CCC(N)=O)C(=O)N[C@@H](Cc1ccc(O)cc1)C(=O)N2 — pKd (Nectin-4; binding; SPR): 8.17
CC1CCN(CCCC(=O)c2ccc(F)cc2)CC1 — pKi (SIGMAR1; ligand displacement; radioligand): 8.00
COc1nc(NCC(C)C)nc(Oc2ccc(=O)n(Cc3ccccc3)n2)n1 — pIC50 (Dihydroorotate dehydrogenase (quinone), mitochondrial (PFF0160c, Plasmodium falciparum, UniProt Q08210); enzyme activity; inhibitor; absorbance): 6.91
CCCC[C@@H]1NC(=O)[C@H](Cc2ccc(O)cc2)NC(=O)[C@@H]2CCCN2C(=O)[C@H](CC(N)=O)NC(=O)[C@H](C)NC(=O)[C@H](Cc2ccccc2)NC(=O)[C@@H]2CSCCC(=O)N3CN(CN(C3)C(=O)CCSC[C@H](NC(C)=O)C(=O)N[C@@H](CC(C)(C)C)C(=O)N3CCC[C@H]3C(=O)N[C@@H](CCC(=O)O)C(=O)N[C@H](CCCCNC(=O)CCc3cn(CCOCCOCCOCCN(CCOCCOCCOCCC(=O)N[C@H]4CSCCC(=O)N5CN6CN(C5)C(=O)CCSC[C@H](NC(=O)[C@@H](CC(=O)O)NC(=O)[C@H](Cc5cccc7ccccc57)NC(=O)[C@@H]5CCCN5C4=O)C(=O)N[C@@H](CCSC)C(=O)N[C@@H](CCCCNC(=N)N)C(=O)N[C@@H](CC(=O)O)C(=O)N[C@@H](Cc4c[nH]c5ccccc45)C(=O)N[C@@H](CO)C(=O)N[C@@H]([C@@H](C)O)C(=O)N4CCC[C@H]4C(=O)N4C[C@H](O)C[C@H]4C(=O)N[C@@H](Cc4c[nH]c5ccccc45)C(=O)N[C@H](C(N)=O)CSCCC6=O)CCOCCOCCOCCn4cc(CCC(=O)NCCCC[C@H]5NC(=O)[C@H](CCC(=O)O)NC(=O)[C@@H]6CCCN6C(=O)[C@H](CC(C)(C)C)NC(=O)[C@@H](NC(C)=O)CSCCC(=O)N6CN7CN(C6)C(=O)CCSC[C@H](NC(=O)[C@H](Cc6ccc(O)cc6)NC(=O)[C@@H]6CCCN6C5=O)C(=O)N[C@@H](Cc5ccccc5)C(=O)N[C@@H](C)C(=O)N[C@@H](CC(N)=O)C(=O)N5CCC[C@H]5C(=O)N[C@@H](Cc5ccc(O)cc5)C(=O)N[C@@H](CCCC)C(=O)N[C@H](C(N)=O)CSCCC7=O)nn4)nn3)C(=O)N3CCC[C@H]3C(=O)N[C@@H](Cc3ccc(O)cc3)C(=O)N2)C(=O)CCSC[C@@H](C(N)=O)NC1=O — pKd (Nectin-4; binding; SPR): 8.72
Oc1cc(NC[C@H]2CCC[C@@H]2NCc2cc(Br)cc(Br)c2)nc2ccccc12 — pIC50 (PFF0160c E182D; enzyme activity; inhibitor; absorbance): < 5.00
CCCC[C@@H]1NC(=O)[C@H](Cc2ccc(O)cc2)NC(=O)[C@@H]2CCCN2C(=O)[C@H](CC(=O)O)NC(=O)[C@H](C)NC(=O)[C@H](Cc2ccccc2)NC(=O)[C@@H]2CSCCC(=O)N3CN(CN(C3)C(=O)CCSC[C@H](NC(C)=O)C(=O)N[C@@H](CC(C)(C)C)C(=O)N[C@@H](CCC(=O)O)C(=O)N[C@@H](CCC(=O)O)C(=O)N[C@H](CCCCNC(=O)CCc3cn(CCOCCOCCOCCOCCOCCC(=O)N[C@H]4CSCCC(=O)N5CN6CN(C5)C(=O)CCSC[C@H](NC(=O)[C@@H](CC(=O)O)NC(=O)[C@H](Cc5cccc7ccccc57)NC(=O)[C@@H]5CCCN5C4=O)C(=O)N[C@@H](CCSC)C(=O)N[C@@H](CCCCNC(=N)N)C(=O)N[C@@H](CC(=O)O)C(=O)N[C@@H](Cc4c[nH]c5ccccc45)C(=O)N[C@@H](CO)C(=O)N[C@@H]([C@@H](C)O)C(=O)N4CCC[C@H]4C(=O)N4C[C@H](O)C[C@H]4C(=O)N[C@@H](Cc4c[nH]c5ccccc45)C(=O)N[C@H](C(N)=O)CSCCC6=O)nn3)C(=O)N3CCC[C@H]3C(=O)N[C@@H](Cc3ccc(O)cc3)C(=O)N2)C(=O)CCSC[C@@H](C(N)=O)NC1=O — pKd (Nectin-4; binding; SPR): 8.77
CSc1nc2nc(C)c(Cc3cccc(C(F)(F)F)c3)c(C)n2n1 — pIC50 (PFF0160c E182D; enzyme activity; inhibitor; absorbance): < 5.00
COC(=O)C1(c2ccc(C)cc2)CC1CN1CCC(O)(c2ccccc2)CC1 (stereo not drawn) — pKi (SIGMAR1; ligand displacement; radioligand): 7.73
CCCC[C@@H]1NC(=O)[C@H](Cc2ccc(O)cc2)NC(=O)[C@@H]2CCCN2C(=O)[C@H](CC(=O)O)NC(=O)[C@H](C)NC(=O)[C@H](Cc2ccccc2)NC(=O)[C@@H]2CSCCC(=O)N3CN(CN(C3)C(=O)CCSCCC(=O)N[C@@H](CC(C)(C)C)C(=O)N3CCC[C@H]3C(=O)N[C@@H](CCC(=O)O)C(=O)N[C@H](CCCCNC(=O)CCc3cn(CCOCCOCCOCCN(CCOCCOCCOCCC(=O)N[C@H]4CSCCC(=O)N5CN6CN(C5)C(=O)CCSC[C@H](NC(=O)[C@@H](CC(=O)O)NC(=O)[C@H](Cc5cccc7ccccc57)NC(=O)[C@@H]5CCCN5C4=O)C(=O)N[C@@H](CCSC)C(=O)N[C@@H](CCCCNC(=N)N)C(=O)N[C@@H](CC(=O)O)C(=O)N[C@@H](Cc4c[nH]c5ccccc45)C(=O)N[C@@H](CO)C(=O)N[C@@H]([C@@H](C)O)C(=O)N4CCC[C@H]4C(=O)N4C[C@H](O)C[C@H]4C(=O)N[C@@H](Cc4c[nH]c5ccccc45)C(=O)N[C@H](C(N)=O)CSCCC6=O)CCOCCOCCOCCn4cc(CCC(=O)NCCCC[C@H]5NC(=O)[C@H](CCC(=O)O)NC(=O)[C@@H]6CCCN6C(=O)[C@H](CC(C)(C)C)NC(=O)CCSCCC(=O)N6CN7CN(C6)C(=O)CCSC[C@H](NC(=O)[C@H](Cc6ccc(O)cc6)NC(=O)[C@@H]6CCCN6C5=O)C(=O)N[C@@H](Cc5ccccc5)C(=O)N[C@@H](C)C(=O)N[C@@H](CC(=O)O)C(=O)N5CCC[C@H]5C(=O)N[C@@H](Cc5ccc(O)cc5)C(=O)N[C@@H](CCCC)C(=O)NCCSCCC7=O)nn4)nn3)C(=O)N3CCC[C@H]3C(=O)N[C@@H](Cc3ccc(O)cc3)C(=O)N2)C(=O)CCSCCNC1=O — pKd (Nectin-4; binding; SPR): 8.40
